{"source": "ChEMBL document CHEMBL1122299", "about": "“Potential cerebral perfusion agents: synthesis and evaluation of a radioiodinated vinylalkylbarbituric acid analogue” (J Med Chem, 1983)", "key": {"[1]": {"assay": "In vivo deiodination was determined; Resistant", "assay_type": "functional, organism-based", "method_in_brief": "(§1)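 Female Fischer 344 rats (10–12 weeks, 170–200 g, food and water ad libitum) received 7.95 μCi of the 125I-labeled barbiturate (sp act ~155 mCi/mmol) in filtered pH 7.4 phosphate buffer via lateral tail vein under ether anesthesia. Four rats per time point were killed at 2 min to 1 day. Thyroid and other organs were excised, rinsed, blotted, weighed and gamma-counted as % injected dose/g.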"}, "Rattus norvegicus": {"organism": "Rattus norvegicus", "assay": "Uptake in the thyroid or any of the other tissues tested in rats; NS- No significant activity", "assay_type": "functional, organism-based", "conditions": "Thyroid gland", "method_in_brief": "as §1"}}, "note": "Activity calls are given as the source filed them. The rule behind the calls is not given here.", "data": [{"smiles": "CCOC(=O)C(CC)(CCC/C=C/I)C(=O)O", "note": "(configuration not stated)", "values": [{"measurement": "Activity", "setting": "[1]", "result": "Resistant"}, {"measurement": "Activity", "setting": "Rattus norvegicus", "result": "inactive"}]}]}
